Here are results for one compound from ChEMBL document CHEMBL4038327, “Inhibitory Kappa B Kinase α (IKKα) Inhibitors That Recapitulate Their Selectivity in Cells against Isoform-Related Biomarkers” (J Med Chem, 2017).

Test [1] deals with T1, Inhibitor of nuclear factor kappa-B kinase subunit alpha (Homo sapiens) (UniProt O15111).
T1 sequence (whole entry): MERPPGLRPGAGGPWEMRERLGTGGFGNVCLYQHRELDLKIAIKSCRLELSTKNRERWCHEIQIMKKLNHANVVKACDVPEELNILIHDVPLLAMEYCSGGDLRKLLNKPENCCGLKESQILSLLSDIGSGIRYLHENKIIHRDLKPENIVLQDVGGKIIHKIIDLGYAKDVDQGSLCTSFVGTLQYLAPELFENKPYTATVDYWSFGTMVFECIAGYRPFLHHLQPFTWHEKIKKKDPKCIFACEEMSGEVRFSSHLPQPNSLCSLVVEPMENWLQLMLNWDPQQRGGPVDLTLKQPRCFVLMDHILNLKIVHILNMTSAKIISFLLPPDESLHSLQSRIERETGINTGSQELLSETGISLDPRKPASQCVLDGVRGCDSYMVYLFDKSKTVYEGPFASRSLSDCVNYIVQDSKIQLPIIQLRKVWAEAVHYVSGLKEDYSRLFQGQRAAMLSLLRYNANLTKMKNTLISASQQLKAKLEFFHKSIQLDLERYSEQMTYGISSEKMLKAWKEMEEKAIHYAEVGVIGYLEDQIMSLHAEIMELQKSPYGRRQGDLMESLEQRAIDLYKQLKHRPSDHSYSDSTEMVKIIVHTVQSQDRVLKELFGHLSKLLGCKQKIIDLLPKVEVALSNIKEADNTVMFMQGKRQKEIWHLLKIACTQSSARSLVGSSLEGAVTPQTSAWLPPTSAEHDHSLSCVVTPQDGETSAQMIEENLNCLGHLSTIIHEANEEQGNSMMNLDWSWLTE
The experiment in a line: (§1) Inhibition of IKKalpha in human U2OS cells assessed as decrease in FCS induced p100 phosphorylation at ser866/870 residues preincubated for 1 hr followed by FCS stimulation for 4 hrs by Western blot analysis. The class given is cell-based. The procedure, abridged: (§2)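 U2OS cells were grown in McCoy's 5A medium at 37 °C under 5% CO2 and made quiescent by 24 h serum deprivation. They were then pretreated with compound before agonist stimulation in serum-free medium. Phospho-p100, IκBα levels and phospho-p65 (Ser536) were assessed by Western blot.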

The target of test [2] is T2, Inhibitor of nuclear factor kappa-B kinase subunit alpha (Homo sapiens, UniProt O15111).
T2 sequence (O15111 whole entry): T1 sequence (whole entry)
The test is described as §1. The test is classed as cell-based. The method in brief: as §2

In test [3] the target is T3, Inhibitor of nuclear factor kappa-B kinase subunit alpha (Mus musculus) (UniProt Q60680).
T3 sequence (whole entry): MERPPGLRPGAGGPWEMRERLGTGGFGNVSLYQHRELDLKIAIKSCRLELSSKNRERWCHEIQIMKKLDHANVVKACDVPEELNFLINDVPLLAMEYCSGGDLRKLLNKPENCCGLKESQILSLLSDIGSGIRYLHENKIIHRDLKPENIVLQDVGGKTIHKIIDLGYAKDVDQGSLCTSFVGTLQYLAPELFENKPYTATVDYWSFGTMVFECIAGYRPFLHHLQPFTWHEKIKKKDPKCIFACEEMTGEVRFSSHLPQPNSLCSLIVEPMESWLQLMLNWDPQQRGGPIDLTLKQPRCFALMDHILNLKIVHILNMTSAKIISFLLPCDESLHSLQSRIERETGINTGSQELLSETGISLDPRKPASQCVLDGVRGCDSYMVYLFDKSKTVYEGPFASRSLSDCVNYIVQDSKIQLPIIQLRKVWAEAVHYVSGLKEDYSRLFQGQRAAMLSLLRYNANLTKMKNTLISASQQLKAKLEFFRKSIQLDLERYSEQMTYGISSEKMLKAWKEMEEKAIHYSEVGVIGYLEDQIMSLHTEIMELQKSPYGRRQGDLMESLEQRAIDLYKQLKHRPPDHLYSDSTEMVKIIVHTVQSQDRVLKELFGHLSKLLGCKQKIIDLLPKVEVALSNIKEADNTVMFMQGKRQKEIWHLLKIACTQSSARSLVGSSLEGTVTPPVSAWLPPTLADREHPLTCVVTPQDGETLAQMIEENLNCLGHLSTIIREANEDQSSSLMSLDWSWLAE
Briefly: Inhibition of IKKalpha in IKKbeta knockout mouse embryonic fibroblast cells harboring Adv.NF-kB.luc assessed as IL-1beta induced NF-kB transcriptional activation at 100 uM pretreated for 1 hr followed by IL-1beta stimulation for 6 hrs by luciferase reporter gene assay relative to control. More on the design: scale not given: the % may be the effect or the level left. The procedure, abridged: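 IKKβ knockout MEFs infected with Adv.NF-kB.luc (up to 300 pfu/cell, 24 h, 10% DMEM), replated and serum-starved 24 h. Pretreated 1 h with compound, then IL-1β (10 ng/mL) for 6 h. Lysis buffer contained 0.2 mM luciferin, and luminescence was read as RLU. Results are expressed as % of IL-1β + DMSO stimulation.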

The target in test [4] is T4, Inhibitor of nuclear factor kappa-B kinase subunit beta (Homo sapiens, UniProt O14920).
T4 sequence (O14920 whole entry): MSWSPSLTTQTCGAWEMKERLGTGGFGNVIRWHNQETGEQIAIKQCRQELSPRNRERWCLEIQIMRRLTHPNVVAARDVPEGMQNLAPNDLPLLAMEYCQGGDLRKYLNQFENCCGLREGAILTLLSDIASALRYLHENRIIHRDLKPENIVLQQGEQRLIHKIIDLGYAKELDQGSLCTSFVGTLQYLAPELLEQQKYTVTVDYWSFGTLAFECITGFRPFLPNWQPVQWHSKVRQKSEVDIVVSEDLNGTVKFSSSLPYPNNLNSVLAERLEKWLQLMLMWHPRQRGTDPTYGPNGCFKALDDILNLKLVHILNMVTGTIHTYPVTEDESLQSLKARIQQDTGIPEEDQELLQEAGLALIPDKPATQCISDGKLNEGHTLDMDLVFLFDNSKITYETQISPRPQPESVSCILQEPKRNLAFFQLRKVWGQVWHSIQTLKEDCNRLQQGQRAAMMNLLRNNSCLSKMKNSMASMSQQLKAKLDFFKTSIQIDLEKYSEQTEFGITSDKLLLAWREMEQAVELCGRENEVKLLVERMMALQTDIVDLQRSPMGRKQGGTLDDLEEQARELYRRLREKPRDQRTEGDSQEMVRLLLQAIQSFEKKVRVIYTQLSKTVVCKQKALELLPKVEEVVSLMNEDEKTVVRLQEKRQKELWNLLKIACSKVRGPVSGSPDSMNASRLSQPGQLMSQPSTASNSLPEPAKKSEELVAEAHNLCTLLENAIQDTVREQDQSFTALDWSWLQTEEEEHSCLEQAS
The experiment in a line: Inhibition of recombinant full length human IKKbeta expressed in baculovirus infected sf9 insect cells using biotinylated IkBalpha as substrate after 60 mins by DELFIA. The method in brief: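 Recombinant IKKβ (37 nM) was incubated with biotinylated IκB-α (Ser32) peptide (0.375 μM) and 40 μM ATP in Tris-HCl pH 7.5 with MgCl2, EDTA, DTT and BSA for 60 min at 30 °C. The reaction was quenched with EDTA and captured on streptavidin. Detection used anti-phospho-IκBα (Ser32/36) mAb plus Eu-anti-mouse IgG, read by time-resolved fluorescence (340/615 nm). Apparent Ki was obtained via Cheng–Prusoff, n=3.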

Each structure is given as a SMILES string.

Turning to `N#Cc1c[nH]c2nc(N)nc(-c3ccc(S(N)(=O)=O)cc3)c12`, the inhibition entry in test [1] is “Dose-dependent effect”. Besides, in test [2], the IC50 fell in the range of 5.8 to 8.8 µM. Besides, the Activity in test [3] was -40.9%. Further, the Ki in test [4] stood at 1 µM.
